# Experimental data taken from ChEMBL document CHEMBL1155222, “Synthesis and anticancer activity of N-bis(trifluoromethyl)alkyl-N'-thiazolyl and N-bis(trifluoromethyl)alkyl-N'-benzothiazolyl ureas” (2009).
# How the values were obtained:
# Format in all cases: functional
# CCRF-CEM = assay: Anticancer activity against human CCRF-CEM cells after 48 hrs by sulforhodamine B assay
# Outline: (§1)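 NCI 60-cell-line screen. Cells grown in RPMI 1640 with 5% FBS and 2 mM L-glutamine, plated at 5000–40,000 cells/well, and preincubated 24 h at 37 °C under 5% CO2. Compounds were taken from DMSO stocks and tested at five final concentrations, 10^-4 to 10^-8 M, for 48 h. Cells were TCA-fixed, stained with 0.4% SRB, and read at 515 nm. GI50, TGI and LC50 were derived as log molar values.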
# K562 = assay: Anticancer activity against human K562 cells after 48 hrs by sulforhodamine B assay; conditions: K562, 48 h; outline: as §1
# MOLT-4 = assay: Anticancer activity against human MOLT4 cells after 48 hrs by sulforhodamine B assay; conditions: MOLT-4, 48 h; outline: as §1
# SR = assay: Anticancer activity against human SR cells after 48 hrs by sulforhodamine B assay
# Outline: (§2)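 NCI 60-cell-line panel; cells grown in RPMI 1640 with 5% FBS and 2 mM L-glutamine, plated at 5000–40,000 cells/well and preincubated 24 h at 37 °C, 5% CO2. Compounds came from DMSO stocks diluted in medium with gentamicin and were tested at five final concentrations, 10^-4 to 10^-8 M, for 48 h. Cells were fixed with TCA, stained with SRB and read at 515 nm. GI50, TGI and LC50 were derived as log molar values.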
# A549 = assay: Anticancer activity against human A549 cells after 48 hrs by sulforhodamine B assay; conditions: A549, 48 h; outline: as §1
# EKVX = assay: Anticancer activity against human EKVX cells after 48 hrs by sulforhodamine B assay; outline: as §1
# HOP-62 = assay: Anticancer activity against human HOP62 cells after 48 hrs by sulforhodamine B assay; conditions: HOP-62, 48 h; outline: as §1
# NCI-H226 = assay: Anticancer activity against human NCI-H226 cells after 48 hrs by sulforhodamine B assay; conditions: NCI-H226, 48 h; outline: as §1
# NCI-H322M = assay: Anticancer activity against human NCI-H322M cells after 48 hrs by sulforhodamine B assay; outline: as §1
# NCI-H460 = assay: Anticancer activity against human NCI-H460 cells after 48 hrs by sulforhodamine B assay; conditions: NCI-H460, 48 h; outline: as §1
# NCI-H522 = assay: Anticancer activity against human NCI-H522 cells after 48 hrs by sulforhodamine B assay; conditions: NCI-H522, 48 h; outline: as §1
# COLO 205 = assay: Anticancer activity against human COLO205 cells after 48 hrs by sulforhodamine B assay; conditions: COLO 205, 48 h; outline: as §1
# HCT-116 = assay: Anticancer activity against human HCT116 cells after 48 hrs by sulforhodamine B assay; conditions: HCT-116, 48 h; outline: as §1
# HCT-15 = assay: Anticancer activity against human HCT15 cells after 48 hrs by sulforhodamine B assay; conditions: HCT-15, 48 h; outline: as §1
# HT-29 = assay: Anticancer activity against human HT-29 cells after 48 hrs by sulforhodamine B assay; conditions: HT-29, 48 h; outline: as §1
# KM12 = assay: Anticancer activity against human KM12 cells after 48 hrs by sulforhodamine B assay; conditions: KM12, 48 h; outline: as §1
# SF-268 = assay: Anticancer activity against human SF268 cells after 48 hrs by sulforhodamine B assay; conditions: SF-268, 48 h; outline: as §1
# SF-295 = assay: Anticancer activity against human SF295 cells after 48 hrs by sulforhodamine B assay; conditions: SF-295, 48 h; outline: as §1
# SF-539 = assay: Anticancer activity against human SF539 cells after 48 hrs by sulforhodamine B assay; conditions: SF-539, 48 h; outline: as §1
# U-251 = assay: Anticancer activity against human U251 cells after 48 hrs by sulforhodamine B assay; conditions: U-251, 48 h; outline: as §2
# LOX IMVI = assay: Anticancer activity against human LOXIMVI cells after 48 hrs by sulforhodamine B assay; outline: as §1
# Malme-3M = assay: Anticancer activity against human MALME-3M cells after 48 hrs by sulforhodamine B assay; outline: as §1
# M14 = assay: Anticancer activity against human M14 cells after 48 hrs by sulforhodamine B assay; conditions: M14, 48 h; outline: as §1
# SK-MEL-2 = assay: Anticancer activity against human SK-MEL-2 cells after 48 hrs by sulforhodamine B assay; conditions: SK-MEL-2, 48 h; outline: as §1
# SK-MEL-28 = assay: Anticancer activity against human SK-MEL-28 cells after 48 hrs by sulforhodamine B assay; conditions: SK-MEL-28, 48 h; outline: as §1
# UACC-257 = assay: Anticancer activity against human UACC257 cells after 48 hrs by sulforhodamine B assay; conditions: UACC-257, 48 h; outline: as §2
# UACC-62 = assay: Anticancer activity against human UACC62 cells after 48 hrs by sulforhodamine B assay; conditions: UACC-62, 48 h; outline: as §2
# IGROV-1 = assay: Anticancer activity against human IGROV1 cells after 48 hrs by sulforhodamine B assay; conditions: IGROV-1, 48 h; outline: as §1
# OVCAR-3 = assay: Anticancer activity against human OVCAR-3 cells after 48 hrs by sulforhodamine B assay; conditions: OVCAR-3, 48 h; outline: as §1
# OVCAR-5 = assay: Anticancer activity against human OVCAR5 cells after 48 hrs by sulforhodamine B assay; conditions: OVCAR-5, 48 h; outline: as §1
# OVCAR-8 = assay: Anticancer activity against human OVCAR8 cells after 48 hrs by sulforhodamine B assay; conditions: OVCAR-8, 48 h; outline: as §1
# 786-0 = assay: Anticancer activity against human 786-0 cells after 48 hrs by sulforhodamine B assay; conditions: 786-0, 48 h; outline: as §1
# A498 = assay: Anticancer activity against human A498 cells after 48 hrs by sulforhodamine B assay; conditions: A498, 48 h; outline: as §1
# ACHN = assay: Anticancer activity against human ACHN cells after 48 hrs by sulforhodamine B assay; outline: as §1
# CAKI-1 = assay: Anticancer activity against human Caki1 cells after 48 hrs by sulforhodamine B assay; conditions: CAKI-1, 48 h; outline: as §1
# RXF 393 = assay: Anticancer activity against human RXF393 cells after 48 hrs by sulforhodamine B assay; conditions: RXF 393, 48 h; outline: as §1
# SN12C = assay: Anticancer activity against human SN12C cells after 48 hrs by sulforhodamine B assay; outline: as §2
# TK-10 = assay: Anticancer activity against human TK10 cells after 48 hrs by sulforhodamine B assay; conditions: TK-10, 48 h; outline: as §2
# UO-31 = assay: Anticancer activity against human UO31 cells after 48 hrs by sulforhodamine B assay; conditions: UO-31, 48 h; outline: as §2
# PC-3 = assay: Anticancer activity against human PC3 cells after 48 hrs by sulforhodamine B assay; conditions: PC-3, 48 h; outline: as §1
# DU-145 = assay: Anticancer activity against human DU145 cells after 48 hrs by sulforhodamine B assay; conditions: DU-145, 48 h; outline: as §1
# MDA-MB-231 = assay: Anticancer activity against human MDA-MB-231 cells after 48 hrs by sulforhodamine B assay; conditions: MDA-MB-231, 48 h; outline: as §1
# MDA-MB-435 = assay: Anticancer activity against human MDA-MB-435 cells after 48 hrs by sulforhodamine B assay; conditions: MDA-MB-435, 48 h; outline: as §1
# MDA-N = assay: Anticancer activity against human MDA-N cells after 48 hrs by sulforhodamine B assay; outline: as §1
# T47D = assay: Anticancer activity against human T47D cells after 48 hrs by sulforhodamine B assay; outline: as §2
smiles,measurement,setting,value
CNC(=O)Nc1ccccc1,GI50,CCRF-CEM,100 µM
same,GI50,K562,100 µM
same,GI50,MOLT-4,100 µM
same,GI50,SR,100 µM
same,GI50,A549,100 µM
same,GI50,EKVX,100 µM
same,GI50,HOP-62,100 µM
same,GI50,NCI-H226,100 µM
same,GI50,NCI-H322M,100 µM
same,GI50,NCI-H460,100 µM
same,GI50,NCI-H522,100 µM
same,GI50,COLO 205,100 µM
same,GI50,HCT-116,100 µM
same,GI50,HCT-15,100 µM
same,GI50,HT-29,100 µM
same,GI50,KM12,100 µM
same,GI50,SF-268,100 µM
same,GI50,SF-295,100 µM
same,GI50,SF-539,100 µM
same,GI50,U-251,100 µM
same,GI50,LOX IMVI,100 µM
same,GI50,Malme-3M,100 µM
same,GI50,M14,100 µM
same,GI50,SK-MEL-2,100 µM
same,GI50,SK-MEL-28,100 µM
same,GI50,UACC-257,100 µM
same,GI50,UACC-62,100 µM
same,GI50,IGROV-1,100 µM
same,GI50,OVCAR-3,100 µM
same,GI50,OVCAR-5,100 µM
same,GI50,OVCAR-8,100 µM
same,GI50,786-0,100 µM
same,GI50,A498,100 µM
same,GI50,ACHN,100 µM
same,GI50,CAKI-1,100 µM
same,GI50,RXF 393,100 µM
same,GI50,SN12C,100 µM
same,GI50,TK-10,100 µM
same,GI50,UO-31,100 µM
same,GI50,PC-3,100 µM
same,GI50,DU-145,100 µM
same,GI50,MDA-MB-231,100 µM
same,GI50,MDA-MB-435,100 µM
same,GI50,MDA-N,100 µM
same,GI50,T47D,100 µM
O=C(Nc1nc2ccccc2s1)NC(C(F)(F)F)C(F)(F)F,GI50,CCRF-CEM,33.1 µM
same,GI50,K562,25.1 µM
same,GI50,MOLT-4,29.5 µM
same,GI50,SR,25.7 µM
same,GI50,A549,26.9 µM
same,GI50,EKVX,20.9 µM
same,GI50,HOP-62,38 µM
same,GI50,NCI-H226,25.7 µM
same,GI50,NCI-H322M,18.2 µM
same,GI50,NCI-H460,22.4 µM
same,GI50,NCI-H522,14.1 µM
same,GI50,COLO 205,17.8 µM
same,GI50,HCT-116,16.6 µM
same,GI50,HCT-15,25.7 µM
same,GI50,HT-29,19.5 µM
same,GI50,KM12,29.5 µM
same,GI50,SF-268,29.5 µM
same,GI50,SF-295,23.4 µM
same,GI50,SF-539,26.9 µM
same,GI50,U-251,24.5 µM
same,GI50,LOX IMVI,22.9 µM
same,GI50,Malme-3M,20.4 µM
same,GI50,M14,19.1 µM
same,GI50,SK-MEL-2,22.9 µM
same,GI50,SK-MEL-28,35.5 µM
same,GI50,UACC-257,20.4 µM
same,GI50,UACC-62,24.5 µM
same,GI50,IGROV-1,38 µM
same,GI50,OVCAR-3,18.2 µM
same,GI50,OVCAR-5,27.5 µM
same,GI50,OVCAR-8,33.9 µM
same,GI50,786-0,28.8 µM
same,GI50,A498,20 µM
same,GI50,ACHN,28.2 µM
same,GI50,CAKI-1,28.8 µM
same,GI50,RXF 393,28.2 µM
same,GI50,SN12C,14.1 µM
same,GI50,TK-10,31.6 µM
same,GI50,UO-31,3.24 µM
same,GI50,PC-3,25.1 µM
same,GI50,DU-145,30.2 µM
same,GI50,MDA-MB-231,22.4 µM
same,GI50,MDA-MB-435,31.6 µM
same,GI50,MDA-N,23.4 µM
same,GI50,T47D,17 µM
